Test results taken from publication PMC2266615 (The Journal of General Physiology, 2005).
Like-named read-outs stand apart in the source and are kept apart here. The star is where a group is joined. acrylodan = 6-acryloyl-2-dimethylaminonaphthalene, CN(C)c1ccc2cc(C(=O)CC*)ccc2c1

How the values were obtained:
[1] = extrapolated from peptide binding, [lipid]eff > 10^−2 M
ErbB1 [2] = settings: cardiac fibroblasts; ref Murasawa et al., 1998; cited from earlier work
ErbB1 [3] = settings: ref Li et al., 2004a, cited from earlier work; for steady-state ErbB1 autophosphorylation: times >20 min; for initial peak of ErbB1 autophosphorylation: two other cell types
ErbB1 [4] = experiment: EGF-mediated ErbB1 autophosphorylation in Cos1 cells; assay type: cell-based
ErbB1 [5] = settings: ref Li et al., 2004a; cited from earlier work
[6] = effect of added agents on binding of ErbB1; settings: 2 μM sphingosine; PC/PS vesicles
ErbB1 [7] = settings: A431 cells, 5 min after EGF; ref Friedman et al., 1989; cited from earlier work
calmodulin (Ca/CaM) = calmodulin (Ca/CaM) (Homo sapiens, UniProt P0DP23); experiment: Ca/CaM binding by competition with PC/PS vesicles; design: species or system bovine brain and human brain; settings: 2:1 PC/PS LUVs, 100 mM KCl, 1 mM MOPS, pH 7.0, 100 μM EGTA + 120 μM Ca2+; trace peptide ~5 nM; centrifugation; fit of Eq. 2
Outline: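 Trace (~5 nM) [3H]NEM-labelled test peptide mixed with 100-nm sucrose-loaded 2:1 PC/PS LUVs (total lipid 2 × 10−5 M; repeats with 3:1 PC/PS) and varied bovine or human brain CaM. Spun 100,000 g for 1 h. Percent bound from supernatant/pellet counts; KCaM from a competition equation (Eq. 2) fit.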

[8] = assay type: binding; settings: for rate of removal from vesicles by Ca/CaM: 2 μM Ca/CaM
Outline: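 Stopped-flow fluorescence mixing of two solutions. The second holds 0.5–7 μM CaM with 50 μM CaCl2. Both contain 100 mM KCl and 1 mM MOPS, pH 7.0. Time constants τ come from exponential fluorescence rise; the transfer rate constant is the slope of 1/τ against [CaM].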

[9] = target: ErbB1(645–660) peptide with a phosphorylated Thr654 (human (from the printed accession P00533)); experiment: centrifugation of vesicles
ErbB1 [10] = settings: membranes and solubilized form; ref Davis et al., 1988; cited from earlier work
hepatocytes = settings: EGF, in the next 2–3 min, ref Nojiri and Hoek, 2000; cited from earlier work
A431 cells = settings: ref Hughes et al., 1991, cited from earlier work; for intracellular [Ca2+]: EGF

645–660 region of ErbB1: tethered 645–660 region of ErbB1 (RRRHIVRKRTLRRLLQ; UniProt P00533 669-684, looked up, fragment)
ratio of bound/free = K[lipid]eff [1]: > 100
time bound to the plasma membrane (tethered region) [1]: > 99%

CC(=O)OCOC(=O)CN(CC(=O)OCOC(C)=O)c1ccccc1OCCOc1ccccc1N(CC(=O)OCOC(C)=O)CC(=O)OCOC(C)=O [BAPTA-AM]
angiotensin II–stimulated ErbB1 transactivation (ErbB1 [2]): inhibit

NCCCCCCNS(=O)(=O)c1cccc2c(Cl)cccc12 [W-7]
angiotensin II–stimulated ErbB1 transactivation (ErbB1 [2]): inhibit
steady-state ErbB1 autophosphorylation (ErbB1 [3]): not the steady-state value
initial peak of ErbB1 autophosphorylation (ErbB1 [3]): inhibit the initial peak
ErbB1 receptor levels (ErbB1 [4]; 20–50 μM W-7, anti-ErbB1 reprobe): did not affect receptor levels
inhibition of EGF-mediated ErbB1 tyrosine phosphorylation (ErbB1 [4]; 20–50 μM for 30 min, then 100 ng/ml EGF 10 min, Western blot 4G10): dose-dependent inhibition
tyrosine kinase activity of purified ErbB1 (ErbB1 [5]): do not inhibit

NCCCCNS(=O)(=O)c1ccc2ccccc2c1 [W-12]
steady-state ErbB1 autophosphorylation (ErbB1 [3]): not the steady-state value
initial peak of ErbB1 autophosphorylation (ErbB1 [3]): inhibit the initial peak
tyrosine kinase activity of purified ErbB1 (ErbB1 [5]): do not inhibit

NCCCCNS(=O)(=O)c1ccc2c(Cl)cccc2c1 [W-13]
steady-state ErbB1 autophosphorylation (ErbB1 [3]): not the steady-state value
initial peak of ErbB1 autophosphorylation (ErbB1 [3]): inhibit the initial peak
tyrosine kinase activity of purified ErbB1 (ErbB1 [5]): do not inhibit

CCCCCCCCCCCCC/C=C/[C@@H](O)[C@@H](N)CO [sphingosine]
ErbB1(645–660) peptide desorbed from vesicles [6]: 75%

C/C=C(/C)C(=O)O[C@H]1C(C)=C2[C@H]([C@@H]1OC(=O)CCCCCCC)[C@@](C)(OC(C)=O)C[C@H](OC(=O)CCC)[C@@]1(O)[C@H]2OC(=O)[C@@]1(C)O [thapsigargin]
receptor autophosphorylation (ErbB1 [7]): inhibit receptor autophosphorylation

ErbB2(676–692): peptide corresponding to the juxtamembrane region of ErbB2 (Ac-CKRRQQKIRKYTMRRLLQ-NH2; not fully specified (residue 1))
Ca/CaM Association Constant (KCaM) (calmodulin (Ca/CaM)): 6e+07 M⁻¹

ErbB3(667–683): peptide corresponding to the juxtamembrane region of ErbB3 (Ac-CRGRRIQNKRAMRRYLER-NH2; not fully specified (residue 1))
Ca/CaM Association Constant (KCaM) (calmodulin (Ca/CaM)): 3e+06 M⁻¹

ErbB4(676–692): peptide corresponding to the juxtamembrane region of ErbB4 (Ac-CRRKSIKKKRALRRFLET-NH2; not fully specified (residue 1))
Ca/CaM Association Constant (KCaM) (calmodulin (Ca/CaM)): 2e+07 M⁻¹

acrylodan-labeled ErbB1(645–660): ErbB1(645–660) labeled with acrylodan (Ac-C(acrylodan)RRRHIVRKRTLRRLLQ-NH2; SMILES CC[C@H](C)[C@H](NC(=O)[C@H](Cc1c[nH]cn1)NC(=O)[C@H](CCCNC(=N)N)NC(=O)[C@H](CCCNC(=N)N)NC(=O)[C@H](CCCNC(=N)N)NC(=O)[C@H](CSCCC(=O)c1ccc2cc(N(C)C)ccc2c1)NC(C)=O)C(=O)N[C@H](C(=O)N[C@@H](CCCNC(=N)N)C(=O)N[C@@H](CCCCN)C(=O)N[C@@H](CCCNC(=N)N)C(=O)N[C@H](C(=O)N[C@@H](CC(C)C)C(=O)N[C@@H](CCCNC(=N)N)C(=O)N[C@@H](CCCNC(=N)N)C(=O)N[C@@H](CC(C)C)C(=O)N[C@@H](CC(C)C)C(=O)N[C@@H](CCC(N)=O)C(N)=O)[C@@H](C)O)C(C)C)
rate of removal from vesicles by Ca/CaM ([8]; 10% PS): 100 s⁻¹
rate of removal from vesicles by Ca/CaM ([8]; 15% PS): 10 s⁻¹
transfer rate constant (slope of 1/τ vs. [CaM]) ([8]; 85:15 PC/PS vesicles (15% PS)): 5e+06 M⁻¹ s⁻¹
lifetime of peptide on vesicles ([8]; 85:15 PC/PS vesicles, without Ca/CaM): ~0.3 s

calcium/calmodulin (from UniProt P0DP23 1-149) (natural protein)
fold reduction of KCaM against the unphosphorylated peptide [9]: 20 fold

epidermal growth factor [EGF]
ErbB1 activation (ErbB1 [10]): can activate ErbB1 both in membranes and in solubilized form
intracellular [Ca2+] (hepatocytes): 150 nM
increase of intracellular [Ca2+] (A431 cells; 30 nM EGF, ∼5 min): about fivefold
intracellular [Ca2+] (A431 cells; 5 min): 600 nM
intracellular [Ca2+] (A431 cells; by 15 min): 150 nM
